Experimental data taken from PubChem BioAssay.
Activity calls are given as the source filed them.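 The calls were made as follows, unless noted: active = viability loss from added drug above about 55%, and viability with drug at most 40%, in both replicates (limit read from the data, passing the limit was not always enough); inconclusive = both conditions met in only one replicate; inactive = neither replicate meets both conditions.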

Key:
[1] = Her2 expression decrease, cell viability multiplex – SKBR3 breast tumor cells, AlphaScreen, ATP viability, primary screen (AID 461;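 active = Her2 level under about 52% in both replicate screens, with viability over 70% of control, limit read from the data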;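 as to Her2 level: lower value means less Her2 protein in the cells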;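 as to viability: percent of carrier control wells set as 100% viability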); settings: SKBR3 Her2 protein level, 18-24 h, measured here: SKBR3 viability, ATP luminescence, at 10 µM
[2] = target: Receptor tyrosine-protein kinase erbB-2 (Homo sapiens) (UniProt P04626); test: as above; settings: 18-24 h, at 10 µM, stronger effect = lower value
[3] = reduced viability of SK-BR-3 breast cancer cells – cell-based, 24 h, human, pilot screen (AID 572;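 active = viability at or below 10% of carrier control in both of two separate runs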;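 also: compound exposure lasted between 18 and 24 h rather than exactly 24 h; 100% = carrier-treated control wells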); settings: SK-BR-3 viability, CellTiter-Glo luminescence, at 10 µM, stronger effect = lower value
[4] = HUVEC growth inhibition – cell-based, human, primary screen (AID 575;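 active = viability at or below 30% in both replicate assays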;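 also: 100% = median of untreated cell wells with 0.1% DMSO on each plate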); settings: HUVEC proliferation, CellTiter-Glo luminescence, 72 h; at 10 µM; stronger effect = lower value
How it was run: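 material = primary HUVEC, no more than 12 passages | input = 1250 cells per well | controls = vehicle and MePR control wells | measured by = CTG luminescence | times = 72 h compound incubation | format = collagen-coated 384-well format | read-out = % viability vs DMSO wells | doses = single 10 µM dose, 0.1% DMSO, from 5x medium stock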

[5] = H69AR cell proliferation blockers – human, duplicate replicates, primary screen (AID 580;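 active = viability at or under a set limit in both replicates, limit being median viability minus 3 SD, cut at about 48% in these data, passing the limit was not always enough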;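 also: 100% = mean luminescence of untreated wells and 0% = no signal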); settings: H69AR lung tumor cells viability, ATP luminescence, 72 h; at 10 µM; stronger effect = lower value
[6] = MRP1 drug-resistance reversers in H69AR cells – cell-based, doxorubicin co-treatment, pilot screen (AID 601); settings: CellTiter-Glo, 72 h, at 10 µM; for differential viability (reversal): stronger effect = higher value
[7] = yeast transport mutant growth inhibition pilot in 384-well plates, post-Golgi transport modulator project (AID 636; in the data active = inhibition above about 31%); settings: absorbance 615 nm, about 18 h, stronger effect = higher value
[8] = growth suppression of yeast trafficking mutant, preliminary HTS, modulators of trafficking downstream of Golgi apparatus project, 1536-format plate, OD 615 nm (AID 637; in the data active = inhibition above about 30%); settings: yeast transport mutant growth, absorbance 615 nm, 18 h; stronger effect = higher value
[9] = H69AR cells + 2 uM doxorubicin, measured here: viability with 2 uM doxorubicin, stronger effect = lower value
[10] = H69AR cells, compound alone cytotoxicity

Receptor tyrosine-protein kinase erbB-2 (Homo sapiens), sequence (P04626 whole entry, looked up): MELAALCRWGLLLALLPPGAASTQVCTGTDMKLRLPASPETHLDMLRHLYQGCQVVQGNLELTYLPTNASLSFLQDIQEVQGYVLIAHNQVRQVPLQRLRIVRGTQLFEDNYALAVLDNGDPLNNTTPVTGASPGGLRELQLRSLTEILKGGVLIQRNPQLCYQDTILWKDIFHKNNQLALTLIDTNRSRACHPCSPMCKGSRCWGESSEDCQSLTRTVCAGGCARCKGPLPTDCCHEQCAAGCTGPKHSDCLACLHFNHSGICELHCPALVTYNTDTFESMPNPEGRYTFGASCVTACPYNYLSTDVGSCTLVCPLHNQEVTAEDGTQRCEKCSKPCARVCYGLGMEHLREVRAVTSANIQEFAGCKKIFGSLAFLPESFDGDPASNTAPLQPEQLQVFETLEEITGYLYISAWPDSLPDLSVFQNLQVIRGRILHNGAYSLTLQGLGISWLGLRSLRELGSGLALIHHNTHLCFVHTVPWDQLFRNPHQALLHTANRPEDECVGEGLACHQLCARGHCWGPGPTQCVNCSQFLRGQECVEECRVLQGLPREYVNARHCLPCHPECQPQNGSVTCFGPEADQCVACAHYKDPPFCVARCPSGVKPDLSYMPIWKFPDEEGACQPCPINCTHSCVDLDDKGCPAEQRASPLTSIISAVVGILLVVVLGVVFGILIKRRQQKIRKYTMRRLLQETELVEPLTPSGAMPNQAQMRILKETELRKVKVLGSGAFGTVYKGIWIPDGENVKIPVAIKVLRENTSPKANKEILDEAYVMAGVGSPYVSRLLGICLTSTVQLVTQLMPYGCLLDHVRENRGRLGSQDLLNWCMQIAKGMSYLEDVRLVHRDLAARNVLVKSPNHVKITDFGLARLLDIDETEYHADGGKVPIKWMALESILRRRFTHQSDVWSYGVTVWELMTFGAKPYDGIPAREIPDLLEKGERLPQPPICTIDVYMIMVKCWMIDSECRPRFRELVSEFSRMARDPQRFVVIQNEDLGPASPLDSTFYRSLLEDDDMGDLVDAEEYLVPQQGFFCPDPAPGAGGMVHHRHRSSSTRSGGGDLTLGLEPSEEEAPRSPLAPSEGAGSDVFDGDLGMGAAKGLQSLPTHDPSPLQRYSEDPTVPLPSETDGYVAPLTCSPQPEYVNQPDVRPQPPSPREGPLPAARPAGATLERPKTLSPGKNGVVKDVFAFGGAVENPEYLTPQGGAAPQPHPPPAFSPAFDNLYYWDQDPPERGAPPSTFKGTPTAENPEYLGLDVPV

SMILES | viability [1] | Her2 level [2] | viability [3] | viability [4] | viability [5] | differential viability (reversal) ([6]; H69AR cells + 2 uM doxorubicin) | viability [6, 9] | viability [6, 10] | inhibition [7] | inhibition [8]
CC(=O)Nc1ccc(S(=O)(=O)Nc2nc3ccccc3nc2N2CCCC2)cc1 | 99.5% | 98% (inactive) | 99.5% (inactive) | 93.7% (inactive) | 92.3% (inactive) | -8.08% (inactive) | 100% | 92.3% | -7.87% (inactive) | 3.61% (inactive)
COc1cccc(OC)c1C(=O)N1CCN(S(=O)(=O)c2ccccc2)CC1 | 79.5% | 82.5% (inactive) | 79.5% (inactive) | 82.9% (inactive) | 97.2% (inactive) | 15.2% (inactive) | 82.1% | 97.2% | -3.42% (inactive) | -2% (inactive)
COc1ccc(-c2cn3c(C)c(C(=O)Nc4cc(NC(C)=O)ccc4OC)sc3n2)cc1 | 92% | 79.5% (inactive) | 92% (inactive) | 71.5% (inactive) | 20.2% (active) | -42.9% (inactive) | 63.1% | 20.2% | -5.73% (inactive) | -2.13% (inactive)
Cc1cc(C)n(-c2nc3nonc3nc2-n2nc(C)cc2C)n1 | 91.5% | 83% (inactive) | 91.5% (inactive) | 83.3% (inactive) | 105% (inactive) | 14.7% (inactive) | 90.3% | 105% | -2.5% (inactive) | -3.17% (inactive)
Cc1cc(=O)n2nc(-c3ccccc3)sc2n1 | 101% | 92.5% (inactive) | 101% (inactive) | 97.2% (inactive) | 92.3% (inactive) | 4.42% (inactive) | 87.8% | 92.3% | -3.73% (inactive) | 1.11% (inactive)
Cn1c2c(c(=O)n(C)c1=O)C(c1cccc(Br)c1)C1C(=O)c3ccccc3C1=N2 (stereo not given) | 103% | 97.5% (inactive) | 103% (inactive) | 72.5% (inactive) | 40.6% (active) | 5.16% (inactive) | 35.4% | 40.6% | 0.27% (inactive) | 1.43% (inactive)
O=C(Nc1ccc2c(c1)OCO2)C(c1ccc(Cl)cc1)N1CCN(C(=O)c2ccco2)CC1 (stereo not given) | 71% | 80.5% (inactive) | 71% (inactive) | 103% (inactive) | 91.4% (inactive) | 6.85% (inactive) | 84.5% | 91.4% | -5.27% (inactive) | 2.3% (inactive)
CCC(C)(C(=O)NC1CCCC1)N(C(=O)c1cnccn1)c1c(C)n(C)n(-c2ccccc2)c1=O (stereo not given) | 97% | 124% (inactive) | 97% (inactive) | 94.4% (inactive) | 91.4% (inactive) | 0.145% (inactive) | 91.2% | 91.4% | 2.34% (inactive) | -7.38% (inactive)
Cc1ccc(Cn2c(SCCN3CCCCC3)nc3c2c(=O)[nH]c(=O)n3C)cc1 | 94.5% | 104% (inactive) | 94.5% (inactive) | 84.1% (inactive) | 81.7% (inactive) | -3.14% (inactive) | 84.8% | 81.7% | -7.6% (inactive) | -6.83% (inactive)
O=C(NCc1ccc2c(c1)OCO2)c1ccccn1 | 98.5% | 107% (inactive) | 98.5% (inactive) | 92.8% (inactive) | 88.5% (inactive) | 3.29% (inactive) | 85.2% | 88.5% | -6.27% (inactive) | -12.1% (inactive)
CCCC1(C(=O)OCC)NC(c2ccc(N(C)C)cc2)C2C(=O)N(c3ccc(F)cc3)C(=O)C21 (stereo not given) | 90% | 97% (inactive) | 90% (inactive) | 104% (inactive) | 112% (inactive) | 13.8% (inactive) | 98.2% | 112% | 0% (inactive) | -2.67% (inactive)
CC(C)CSc1nc2ccccc2n1CC(N)=O | 89.5% | 96% (inactive) | 89.5% (inactive) | 87.6% (inactive) | 93.4% (inactive) | 0.185% (inactive) | 93.2% | 93.4% | -0.38% (inactive) | 0.67% (inactive)
CCc1cc(=O)oc2cc(OC(C)=O)cc(OC(C)=O)c12 | 116% | 74% (inactive) | 116% (inactive) | 76.8% (inactive) | 95.1% (inactive) | -9.96% (inactive) | 105% | 95.1% | -7.37% (inactive) | -5.5% (inactive)
CN1CCN(C(=O)CCC(=O)c2ccc(F)cc2)CC1 | 114% | 79.5% (inactive) | 114% (inactive) | 96.4% (inactive) | 94.8% (inactive) | 7.6% (inactive) | 87.2% | 94.8% | -8.53% (inactive) | -3.77% (inactive)
Cc1cc(Nc2ccccc2)n(CCC#N)n1 | 83.5% | 84.5% (inactive) | 83.5% (inactive) | 105% (inactive) | 102% (inactive) | 9.18% (inactive) | 92.9% | 102% | -5.73% (inactive) | 7.7% (inactive)
O=c1[nH]c(N2CCc3ccccc32)nc2c1CCCC2 | 125% | 104% (inactive) | 125% (inactive) | 101% (inactive) | 104% (inactive) | 21.9% (inactive) | 81.8% | 104% | -1.87% (inactive) | -1.45% (inactive)
Cc1cc(C)n(-c2nc3c(c(=O)n(Cc4ccc(Cl)c(Cl)c4)c(=O)n3C)n2C)n1 | 103% | 99% (inactive) | 103% (inactive) | 93% (inactive) | 95.6% (inactive) | 5.92% (inactive) | 89.6% | 95.6% | -1.69% (inactive) | -3.65% (inactive)
O=C(CSc1nnc2sc3ccccc3n12)c1ccco1 | 95% | 85.5% (inactive) | 95% (inactive) | 118% (inactive) | 102% (inactive) | 16.9% (inactive) | 85.3% | 102% | -4.46% (inactive) | -6% (inactive)
O=c1c2ccccc2nc(SCc2cccc(F)c2)n1Cc1ccco1 | 104% | 97.5% (inactive) | 104% (inactive) | 87.6% (inactive) | 84.2% (inactive) | 1.36% (inactive) | 82.8% | 84.2% | -5.33% (inactive) | -0.63% (inactive)
CCCC(=O)N(c1ccc2oc(=O)sc2c1)S(=O)(=O)c1ccccc1 | 75.5% | 78.5% (inactive) | 75.5% (inactive) | 78.3% (inactive) | 60% (inactive) | -20.9% (inactive) | 80.9% | 60% | -2.86% (inactive) | -3.81% (inactive)
CC(=O)c1ccc(Oc2cc(C)nc(-n3nc(C)cc3C)n2)cc1 | 107% | 96% (inactive) | 107% (inactive) | 51.7% (inactive) | 29.4% (active) | -36.8% (inactive) | 66.2% | 29.4% | -5.87% (inactive) | -2.1% (inactive)
CCOC(=O)c1cc2n(n1)C(C(F)(F)C(F)(F)F)CC(C)N2 (stereo not given) | 92% | 93.5% (inactive) | 92% (inactive) | 105% (inactive) | 97.3% (inactive) | 4.36% (inactive) | 93% | 97.3% | -3.73% (inactive) | -0.32% (inactive)
CC1=C(C(=O)NC2CCC(C)CC2)C2(CCC(C)CC2)OC1=O (stereo not given) | 112% | 84% (inactive) | 112% (inactive) | 96.2% (inactive) | 90.4% (inactive) | -3.75% (inactive) | 94.1% | 90.4% | -2.27% (inactive) | -5.25% (inactive)
C=CCn1c(=O)c2ccccc2n2c(SCC(=O)Nc3cc(C)on3)nnc12 | 92.5% | 89% (inactive) | 92.5% (inactive) | 87% (inactive) | 98.3% (inactive) | 10.6% (inactive) | 87.7% | 98.3% | -3.65% (inactive) | 1.75% (inactive)
CCc1cc2ccc(C)cc2nc1SCC(=O)N1CCN(C(=O)c2ccco2)CC1 | 112% | 82% (inactive) | 112% (inactive) | 70.1% (inactive) | 64.5% (inactive) | -5.54% (inactive) | 70% | 64.5% | -3.82% (inactive) | -0.18% (inactive)
Cc1cc(C)n(-c2nc3ccccc3c(=O)n2OCCOc2ccccc2)n1 | 78% | 93% (inactive) | 78% (inactive) | 97.2% (inactive) | 89.6% (inactive) | 10.3% (inactive) | 79.3% | 89.6% | -0.13% (inactive) | -6.07% (inactive)
CCOc1ccccc1C(=O)NC(C)c1ccc2c(c1)OCO2 (stereo not given) | 104% | 99% (inactive) | 104% (inactive) | 67.6% (inactive) | 23.5% (active) | -56.4% (inactive) | 80% | 23.5% | -6.89% (inactive) | -4.26% (inactive)
CCOc1ccc(NC(=O)c2ccc3c(c2)N(Cc2ccc(F)cc2)C(=O)CS3=O)cc1 (stereo not given) | 90% | 81.5% (inactive) | 90% (inactive) | 70.4% (inactive) | 90% (inactive) | 11.4% (inactive) | 78.6% | 90% | -1.07% (inactive) | -0.17% (inactive)
